Measurements published in ChEMBL document CHEMBL3085650, “Extending the record of bis-γ-pyrone polypropionates from marine pulmonate mollusks” (J Nat Prod, 2013).
pIC50: −log10 of the molar value.

Legend:
A549 = experiment: Growth inhibition of human A549 cells after 72 hrs by MTT assay; format: functional, cell-based; settings: A549, 72 h
Method in brief: (§1)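 Human cancer cell lines (from ATCC, ECACC or DSMZ) cultured 72 h with compound; viable cells measured by MTT colorimetric assay, where mitochondrial succinate dehydrogenase reduces yellow MTT to blue formazan, read by spectrophotometry. Optical density of treated versus control cells gives growth inhibition, expressed as IC50 (μM). Camptothecin and etoposide served as reference compounds.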

MCF7 = experiment: Growth inhibition of human MCF7 cells after 72 hrs by MTT assay; format: functional, cell-based; settings: MCF7, 72 h; method in brief: as §1
PC-3 = experiment: Growth inhibition of human PC3 cells after 72 hrs by MTT assay; format: functional, cell-based; settings: PC-3, 72 h; method in brief: as §1
[1] = Growth inhibition of human Hs683 cells after 72 hrs by MTT assay; format: functional, cell-based; settings: Hs 683, 72 h; method in brief: as §1
[2] = Growth inhibition of human U373 cells after 72 hrs by MTT assay; format: functional, cell-based, U-373MG ATCC; settings: U373 MG; method in brief: as §1
SK-MEL-28 = experiment: Growth inhibition of human SK-MEL-28 cells after 72 hrs by MTT assay; format: functional, cell-based; settings: SK-MEL-28, 72 h; method in brief: as §1

Row | SMILES | pIC50 (A549) | pIC50 (MCF7) | pIC50 (PC-3) | pIC50 [1] | pIC50 [2] | pIC50 (SK-MEL-28)
1 | CCc1oc([C@H](C)/C=C(\C)[C@H](OC(C)=O)[C@H](C)[C@@H](OC(=O)CC(C)C)[C@@H](C)c2oc([C@@H](C)[C@H](CC)OC(C)=O)c(C)c(=O)c2C)c(C)c(=O)c1C | 4.55 | 4.60 | 5.15 | 4.62 | 4.49 | 4.48
2 | CCc1oc([C@H](C)/C=C(\C)[C@H](OC(C)=O)[C@H](C)[C@@H](OC(=O)CC(C)C)[C@@H](C)c2oc([C@@H](C)[C@@H](O)CC)c(C)c(=O)c2C)c(C)c(=O)c1C | 4.82 | 4.82 | 5.52 | 4.52 | 4.68 | 4.60
3 | CCC(=O)[C@H](C)c1oc([C@H](C)[C@@H]2O[C@](O)([C@@H](C)c3oc(CC)c(C)c(=O)c3C)[C@@H](C)[C@@H](O)[C@@H]2C)c(C)c(=O)c1C | < 4.00 | < 4.00 | < 4.00 | < 4.00 | < 4.00 | < 4.00
4 | COc1cc([C@@H]2c3cc4c(cc3[C@@H](O[C@@H]3O[C@@H]5CO[C@@H](C)O[C@H]5[C@H](O)[C@H]3O)[C@H]3COC(=O)[C@H]23)OCO4)cc(OC)c1O [ETOPOSIDE] | 5.70 | 5.40 | < 4.00 | 5.70 | 4.60 | 5.52
5 | CC[C@@]1(O)C(=O)OCc2c1cc1n(c2=O)Cc2cc3ccccc3nc2-1 [CAMPTOTHECIN] | > 8.00 | > 8.00 | 8.00 | > 8.00 | 7.82 | > 8.00
6 | CCC(=O)O[C@@H](/C(C)=C/[C@@H](C)c1oc(CC)c(C)c(=O)c1C)[C@H](C)[C@@H](OC(=O)CC(C)C)[C@@H](C)c1oc([C@@H](C)[C@H](CC)OC(C)=O)c(C)c(=O)c1C | 5.52 | 5.40 | 5.70 | 5.52 | 5.05 | 5.15
7 | CCC(=O)[C@H](C)c1oc([C@H](C)[C@@H]2O[C@](O)([C@@H](C)c3oc(CC)c(C)c(=O)c3C)[C@@H](C)[C@@H](OC(=O)CC(C)C)[C@@H]2C)c(C)c(=O)c1C | 4.59 | 4.68 | 4.80 | 4.64 | 4.60 | 4.64
8 | CCc1oc([C@H](C)/C=C(\C)[C@H](O)[C@H](C)[C@@H](OC(=O)CC(C)C)[C@@H](C)c2oc([C@@H](C)[C@@H](O)CC)c(C)c(=O)c2C)c(C)c(=O)c1C | < 4.00 | < 4.00 | < 4.00 | < 4.00 | < 4.00 | < 4.00
9 | CCC(=O)[C@@H](C)c1oc([C@H](C)[C@@H]2O[C@](O)([C@@H](C)c3oc(CC)c(C)c(=O)c3C)[C@@H](C)[C@@H](O)[C@@H]2C)c(C)c(=O)c1C | < 4.00 | 4.06 | 4.09 | < 4.00 | < 4.00 | < 4.00
10 | CCC(=O)O[C@@H](/C(C)=C/[C@@H](C)c1oc(CC)c(C)c(=O)c1C)[C@H](C)[C@@H](OC(=O)CC(C)C)[C@@H](C)c1oc([C@@H](C)[C@@H](O)CC)c(C)c(=O)c1C | 4.92 | 4.92 | 5.52 | 4.89 | 4.68 | 4.60
